Assay results taken from PubChem BioAssay.
A number with no mark means an inactive call. Inconclusive results are not listed. Active and inactive are the calls of the source.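 How the source made its calls, unless noted: active means cell viability at or below a set limit in both duplicate runs, the limit being the all-compound median minus 4 SD (cut at about 23% in these data, passing the limit was not always enough); inconclusive means no clear call, values can overlap the other calls; inactive means the rest.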

Tests used:
[1] = OD615 S. cerevisiae growth inhibition, permissive medium, pilot counter-assay, permissive growth control for S. cerevisiae lifespan shortening project (AID 705;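 active means growth inhibition above 25% in both replicates, a cutoff set 3 SD above the mean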); conditions: OD615, 24 h, at 10 µM, active compounds read high
Method in brief: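 System: engineered DeaD yeast; Medium: permissive raffinose/galactose medium; Compound dosing: 10 µM single dose, 0.25% DMSO; Incubation: 4 h cell pre-growth, 24 h exposure at 30 °C; Technique: OD at 615 nm; Evaluation: growth inhibition from lowered OD615 after 24 h.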

[2] = Restrictive medium S. cerevisiae growth inhibition, OD615, pilot screen of yeast lifespan reduction project, restrictive growth control (AID 706;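 active means growth inhibition above a set limit, 3 SD over mean compound inhibition, in both replicates, cut at about 43% in these data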;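 further: modified DeaD lifespan yeast strain shifted to restrictive glucose medium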); conditions: OD615, 48 h, at 10 µM, active compounds read high
Method in brief: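 Material: modified S. cerevisiae; buffer or medium: CSMM-D glucose medium; doses: one concentration, 10 µM final, 0.25% DMSO; incubation: 48 h compound exposure at 30 °C; detection: optical density at 615 nm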

[3] = viability gain of MRP-1-high H69AR cells under doxorubicin, pilot screen, MRP-1 activator project, CellTiter-Glo, duplicate (AID 807;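 active means viability increase at or above a cutoff of the median across tested compounds plus 3 SD, cut at about 8.5% in these data, passing the limit was not always enough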;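 further: compound pretreatment 18-22 h then 72 h combined with doxorubicin; 0% = doxorubicin alone and 100% = vehicle without doxorubicin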); conditions: H69AR viability with doxorubicin, CellTiter-Glo luminescence; at 10 µM; active compounds read high
[4] = growth suppression of beta-catenin knockout HCT116, pilot screen, human colon tumor cells (AID 823); conditions: CellTiter-Glo, 60 h, at 10 µM, active compounds read low;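 further: 0% = wells killed by 20 µM Hyamine and 100% = untreated DMSO cell wells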
[5] = growth suppression of PTEN-deleted HCT116, pilot screen, cell-based, HCT116 clonal line, CellTiter-Glo (AID 824;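 active means viability at or below 27.92% in each of two runs, the all-compound median minus 4 SD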;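 further: 0% = 20 µM Hyamine control and 100% = vehicle cell control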); conditions: 60 h, at 10 µM, active compounds read low
[6] = inhibitors of the yeast RAM network, pilot screen, dse1pr::URA3 reporter, 5-FOA selection (AID 869;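 active means inhibition over a set limit, the all-compound mean plus 3 SD, in both replicate runs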;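 further: 0% = DMSO wells with no growth and 100% = 10 µM 1-NA-PP1 with full growth; RAM network block rescues cells from 5-FOA so hits raise OD615 growth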); conditions: S. cerevisiae dse1pr::URA3 5-FOA growth, OD615, 2 d; at 10 µM; active compounds read high; strain carries analog-sensitive mutant Cbk1 kinase
[7] = RAM signaling pathway blockade in yeast – S. cerevisiae, Pdr1DBD-CYC8 efflux-inhibited sensitized strain, primary screen (AID 1298;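 active means RAM network inhibition above 8.4% in each of two replicates, 3 SD over the compound average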;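 further: 0% = DMSO untreated cells without growth and 100% = 10 µM 1-NA-PP1 full growth; higher means more yeast growth rescued from 5-FOA killing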); conditions: S. cerevisiae cbk1-as DSE1-URA3 strain, 5-FOA growth OD615, 2 d; at 50 µM; active compounds read high

Compound	growth inhibition [1]	growth inhibition [2]	viability increase [3]	viability [4]	viability [5]	inhibition [6]	RAM network inhibition [7]
CCOc1ccccc1CNS(=O)(=O)c1ccc2c(c1)oc(=O)n2C	-8.67%	-0.955%	-1.75%	102%	94%	-0.575%	1.03%
O=C1C(=O)N(CCO)C(c2ccccc2)/C1=C(\O)c1ccccc1 (stereo not given)	-18.6%	-8.67%	0.49%	99.7%	101%	1.29%	0.42%
Cc1ccc(CCNC(=O)C2CCCN(S(=O)(=O)c3c(C)noc3/C=C/N(C)C)C2)cc1 (stereo not given)	-1.76%	6.26%	-1.67%	88.1%	74.1%	1.85%	1.68%
CCCCOc1ccc(C2(C)CC(=O)NC2=O)cc1 (stereo not given)	19.7%	10.9%	-1.56%	95.3%	91.8%	0.425%	-1.18%
Cn1c(NC(=O)c2ccc(C(C)(C)C)cc2)cc(=O)n(C)c1=O	-2.62%	-6.46%	-2.04%	91.1%	96.5%	1.97%	1.63%
COc1ccc(C2(CNC(C)=O)CCOCC2)cc1OC	-14.1%	-2.29%	1.21%	103%	97.8%	2.54%	-0.32%
CC1CC(C)CN(C(=O)CSc2nnc(-c3ccc(Cl)cc3)o2)C1 (stereo not given)	-0.98%	-3.64%	1.73%	94.1%	89.2%	1.4%	7.35%
Nc1nc(NC(=O)c2cccc(S(=O)(=O)N3CCCCCC3)c2)nc(-c2ccccc2)n1	-1.66%	6.65%	-4.04%	74.8%	74.4%	3.56%	4.53%
CCCc1n[nH]c2c1C(=O)C(C(=O)OC)C(C)(C)C2 (stereo not given)	-12.6%	-12.8%	-3.14%	95.9%	95.8%	1.14%	4.78%
O=C(c1ccc(N2CCCCS2(=O)=O)cc1)N1CCN(c2ccc(N3CCOCC3)nn2)CC1	3.18%	14.7%	-0.03%	105%	106%	0.09%	1.25%
Cn1cccc1Cc1nnc(SCC(=O)NC2CCCCC2)n1-c1ccc(F)cc1	1.67%	-4.1%	-1.86%	95.4%	96.7%	1.08%	4.28%
Clc1ccc(CCNc2ncnc3nc[nH]c23)cc1	12.7%	48.5% (active)	0.89%	74.7%	77%	-0.895%	2.97%
Cc1ccc2nc(N3CCOCC3)c3nncn3c2c1	-6.37%	3.97%	-2.43%	106%	96.1%	0.915%	1.57%
Cc1ccc(C(c2sc3nc(C)nn3c2O)N2CCN(CCO)CC2)cc1 (stereo not given)	-1.01%	7%	-0.92%	97.8%	97.5%	1.54%	4.52%
CCOC(=O)c1ccc(NC(=O)C2CCCN(S(=O)(=O)c3cnc[nH]3)C2)cc1 (stereo not given)	2.33%	2.53%	0.94%	105%	96.7%	0.31%	2.17%
